# Assay results published in publication PMC2937276 (Molecular cancer therapeutics, 2010).
# Like-named read-outs stand apart in the source and are kept apart here.
# Key:
# [1] = system: primary astrocytes cultures; experiment: Cell counting, growth of primary astrocytes under drug; format: cell-based, Mouse; details: increasing concentrations for 24 hours; 250 nM over time
# How it was run: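 Primary mouse astrocyte cultures were grown with rising compound concentrations for 24 h, then counted. A second set was exposed to 250 nM for the indicated times before viable-cell counts. Counts are expressed as % of untreated cells. Values are means of triplicates with SD; t-test.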
# [2] = system: GBM culture 46; experiment: XTT cell proliferation assay; format: cell-based, Mouse; details: Mus musculus, 36 h
# How it was run: (§1)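 Primary human or mouse GBM cultures (DMEM, 10% FBS) were seeded at 5000 cells per 96-well well. Cells were cultured with test compound or vehicle for 36 h. Proliferation was read by XTT assay in quadruplicate. IC50 came from nonlinear-regression curve fitting.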
# [3] = system: GBM culture GBM8; experiment: XTT cell proliferation assay; format: cell-based, Human; details: Homo sapiens, 36 h
# How it was run: as §1
# [4] = system: GBM culture GBM-2; experiment: XTT cell proliferation assay; format: cell-based, Mouse; details: Mus musculus, GBM2, 36 h
# How it was run: as §1
# [5] = system: GBM culture 2736; experiment: XTT cell proliferation assay; format: cell-based, Mouse; details: Mus musculus, 36 h
# How it was run: as §1
# [6] = system: GBM culture 42; experiment: XTT cell proliferation assay; format: cell-based, Mouse; details: Mus musculus, 36 h
# How it was run: as §1
# [7] = system: GBM culture 102; experiment: XTT cell proliferation assay; format: cell-based, Mouse; details: Mus musculus, 36 h
# How it was run: as §1
# [8] = system: GBM culture 103; experiment: XTT cell proliferation assay; format: cell-based, Mouse; details: Mus musculus, 36 h
# How it was run: as §1
# [9] = system: GBM culture 2231; experiment: XTT cell proliferation assay; format: cell-based, Mouse; details: Mus musculus, 36 h
# How it was run: as §1
# [10] = system: GBM culture GBM43; experiment: XTT cell proliferation assay; format: cell-based, Human; details: Homo sapiens, 36 h
# How it was run: as §1
# [11] = system: GBM culture 2000; experiment: XTT cell proliferation assay; format: cell-based, Mouse; details: Mus musculus, 36 h
# How it was run: as §1
# [12] = system: GBM culture GBM6; experiment: XTT cell proliferation assay; format: cell-based, Human; details: Homo sapiens, GBM6, 36 h
# How it was run: as §1
# [13] = system: GBM cells; experiment: Apoptosis analysis; format: cell-based, Mouse; details: 250 nM
# How it was run: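 Two apoptosis read-outs on primary mouse GBM cultures (DMEM, 10% FBS), each with 250 nM compound for the indicated times. Pyknotic nuclei: 10,000 cells per chamber-slide well, fixed in fresh 4% PFA for 15 min, Hoechst 33258 at 5 µg/ml for 5 min. Nuclei were scored by fluorescence microscopy as % pyknotic over total across three areas. Cleaved caspase-3: western blot. Mean of three independent experiments ± SD.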
# [14] = system: GBM culture 2414; experiment: XTT cell proliferation assay; format: cell-based, Mouse; details: Mus musculus, 36 h
# How it was run: as §1
# [15] = system: Hsp90 client proteins EGFR, Akt, Cdk4 and Cyclin D1; experiment: Immunoblot analysis of Hsp90 client proteins in mouse GBM cultures; format: cell-based
# How it was run: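 Mouse GBM-1 and GBM-2 cultures and primary astrocytes treated with 250 nM test compound for varying times, or for 24 h against vehicle. RIPA lysates with 5 mM Na3VO4 and protease inhibitors. 40 µg resolved by SDS-PAGE onto PVDF, blocked in TBS-T/BSA/milk. Primary antibodies overnight at 4°C, secondary 1:10000 for 1 h at room temperature, ECL detection. Dynamin as control.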
# [16] = system: GBM culture GBM59; experiment: XTT cell proliferation assay; format: cell-based, Human; details: Homo sapiens, 36 h
# How it was run: as §1
# [17] = system: GBM culture 2415; experiment: XTT cell proliferation assay; format: cell-based, Mouse; details: Mus musculus, 36 h
# How it was run: as §1
# [18] = format: in vivo, CD-1 mice; details: for Kp: brain and plasma
# [19] = system: GBM culture GBM-1; experiment: XTT cell proliferation assay; format: cell-based, Mouse; details: Mus musculus, GBM1, 36 h
# How it was run: as §1
# [20] = system: GBM culture 2227; experiment: XTT cell proliferation assay; format: cell-based, Mouse; details: Mus musculus, 36 h
# How it was run: as §1
# [21] = Brain concentrations of HSP90 inhibitors after a single i.p. injection; details: NCR-Nude, mouse, intraperitoneal
# [22] = Hepatotoxicity and toxicity on exposure in mice; format: in vivo
# [23] = system: GBM culture GBM39; experiment: XTT cell proliferation assay; format: cell-based, Human; details: Homo sapiens, GBM39, 36 h
# How it was run: as §1
# [24] = system: GBM culture GBM22; experiment: XTT cell proliferation assay; format: cell-based, Human; details: Homo sapiens, 36 h
# How it was run: as §1
# [25] = system: GBM culture GBM15; experiment: XTT cell proliferation assay; format: cell-based, Human; details: Homo sapiens, 36 h
# How it was run: as §1
# [26] = system: GBM culture GBM12; experiment: XTT cell proliferation assay; format: cell-based, Human; details: Homo sapiens, 36 h
# How it was run: as §1
# [27] = system: EGFR-driven mouse GBM tumor primary cell cultures (GBM-1 & -2); experiment: Cell counting, growth of GBM cell cultures under drug; format: cell-based; details: increasing concentrations for 24 hours; 250 nM over time
# How it was run: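 Mouse primary GBM cultures (GBM-1: wild-type plus vIII EGFR; GBM-2: EGFRvIII), alongside primary mouse astrocytes, kept in DMEM with 10% FBS. Cells exposed to increasing test-compound concentrations for 24 h, or to 250 nM for varying times. Viable cells counted and expressed as percent of untreated cells. Mean of triplicates with S.D.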
# [28] = system: GBM culture 69; experiment: XTT cell proliferation assay; format: cell-based, Mouse; details: Mus musculus, 36 h
# How it was run: as §1
# [29] = system: Hsp90 client proteins EGFR, Akt, Cdk4 and CyclinD1; experiment: Immunoblot analysis of Hsp90 client proteins in human GBM cultures; format: cell-based; details: human primary GBM culture cells; 250 nM, 24 hours
# How it was run: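 Human primary GBM cultures in DMEM with 10% FBS, given 250 nM test compound or vehicle for 24 h. Lysed in RIPA with 5 mM Na3VO4 and protease inhibitors. Equal protein (40 µg) resolved by SDS-PAGE, transferred to PVDF, blocked in TBS-T with 1% BSA and 5% milk. Primary antibodies overnight at 4°C, secondary 1:10000 for 1 h at room temperature, ECL.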
# [30] = system: EGFRvIII-driven GBM tumors; experiment: Treatment of mice bearing GBM tumors; format: in vivo
# How it was run: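 Adult (≥3 months) conditional EGFR*/Cdkn2a/Pten/CAG-luc mice under ketamine/xylazine received 250 nL adeno-CMV-Cre stereotaxically into the brain. Tumours were followed by luciferin (225 mg/kg IP) bioluminescence and randomised at the signal threshold. Dosing: 100 mg/kg IP in DMA/Tween 20/Cremophor/saline vehicle, or vehicle alone, thrice weekly ×2 weeks, then twice weekly for >100 days. At 180 days, survivors were perfused with PFA; coronal paraffin sections were H&E-stained. N=5 control, N=4 treated.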
# [31] = system: GBM culture 41; experiment: XTT cell proliferation assay; format: cell-based, Mouse; details: Mus musculus, 36 h
# How it was run: as §1
# [32] = male, CD-1, mouse, brain, iv, 25 mg/kg
# [33] = male, CD-1, mouse, brain, iv, 70 mg/kg
# [34] = male, CD-1, mouse, plasma, iv, 25 mg/kg
# [35] = male, CD-1, mouse, plasma, iv, 70 mg/kg
# [36] = repeat dose, 25 mg/kg i.v. every other day
compound,measurement,setting,value
O=C1OCC/C=C/CC/C=C/C(=N/OCC(=O)N2CCCCC2)Cc2c(Cl)c(O)cc(O)c21 [NXD30001],inhibition of astrocyte growth,[1],but not of astrocytes
same,IC50,[2],54.3 ± 12.5 nM
same,IC50,[3],5690 ± 450 nM
same,IC50,[4],111 ± 9.4 nM
same,IC50,[5],77.6 ± 2.8 nM
same,IC50,[6],73.8 ± 0.7 nM
same,IC50,[7],360 ± 21.6 nM
same,IC50,[8],576 ± 14.8 nM
same,IC50,[9],146 ± 3.7 nM
same,IC50,[10],86.3 ± 0.2 nM
same,IC50,[11],115 ± 9.4 nM
same,IC50,[12],1220 ± 35.1 nM
same,cleaved-caspase 3 (western blot),[13],appearance of cleaved-caspase 3
same,increase in apoptosis level (pyknotic nucleated cells),[13],10 fold
same,IC50,[14],31.7 ± 4.9 nM
same,Hsp90 client protein levels (western blot),"[15]; GBM-1 & -2 cultures, 250 nM for the indicated times","degradation of the Hsp90 client proteins EGFR, Akt, Cdk4 and Cyclin D1"
same,Hsp90 client protein levels (western blot),"[15]; mouse primary GBM culture cells, 250 nM, 24 hours","deplete the Hsp90 client proteins EGFR, Akt, Cdk4 and CyclinD1"
same,IC50,[16],232 ± 13.2 nM
same,IC50,[17],251 ± 57.7 nM
same,AUC(0-t),"[18]; brain, repeated i.v. injections 25 mg/kg every other day, 7 doses",940 ng·h/g
same,AUC(0-t),"[18]; brain, single i.v. injection 70 mg/kg",1073 ng·h/g
same,Kp,"[18]; male, CD-1, mouse, iv, 25 mg/kg",0.135
same,Kp,"[18]; male, CD-1, mouse, iv, 70 mg/kg",0.201
same,Cmax,[18]; [32],210 ng/g
same,Tmax,[18]; [32],0.25 h
same,half-life,[18]; [32],8.99 h
same,Cmax,[18]; [33],223 ng/g
same,Tmax,[18]; [33],0.5 h
same,half-life,[18]; [33],4.07 h
same,AUC(0-t),[18]; [34],6960 ng·h/mL
same,C0 at 0.5 h,[18]; [34],4530 ng/mL
same,Vd,[18]; [34],27.9 L/kg
same,clearance,[18]; [34],59.8 mL/min/kg
same,half-life,[18]; [34],5.4 h
same,AUC(0-t),[18]; [35],5350 ng·h/mL
same,C0,[18]; [35],2140 ng/mL
same,Vd,[18]; [35],51.5 L/kg
same,clearance,[18]; [35],217 mL/min/kg
same,half-life,[18]; [35],2.74 h
same,concentration detected in brain prior to the last dose,[18]; [36],less than 10 ng/g
same,concentration detected in plasma prior to the last dose,[18]; [36],less than 10 ng/mL
same,IC50,[19],78.3 ± 8.3 nM
same,IC50,[20],134 ± 7.7 nM
same,concentration at 6 h,[21]; 100 mg/kg,676 ng/g
same,concentration at 12 h,[21]; 100 mg/kg,823 ng/g
same,concentration at 24 h,[21]; 100 mg/kg,271 ng/g
same,concentration at 48 h,[21]; 100 mg/kg,10.7 ng/g
same,concentration at 6 h,[21]; 150 mg/kg,1440 ng/g
same,concentration at 12 h,[21]; 150 mg/kg,3420 ng/g
same,concentration at 24 h,[21]; 150 mg/kg,900 ng/g
same,concentration at 48 h,[21]; 150 mg/kg,116 ng/g
same,toxicity observed in the treated animals,[22]; GBM-bearing mice treated with 100 mg/kg i.p.,absence of toxicity
same,hepatotoxicity,"[22]; short and long term exposure in mice, data not shown and ref 13",does not result in hepatotoxicity
same,IC50,[23],111.6 ± 1 nM
same,IC50,[24],5260 ± 152 nM
same,IC50,[25],60.7 ± 0.5 nM
same,IC50,[26],2330 ± 60 nM
same,inhibition of GBM cell growth,[27],dose and time dependent inhibition of GBM cell growth
same,IC50,[28],73.4 ± 2.5 nM
same,Hsp90 client protein levels (western blot),[29],"deplete the Hsp90 client proteins EGFR, Akt, Cdk4 and CyclinD1"
same,effect on survival (Kaplan-Meier),"[30]; 100 mg/kg i.p. thrice weekly (X2) then twice weekly, versus vehicle",statistically significant prolongation in survival
same,survival of treated animals,"[30]; half of the treated animals, 100 mg/kg i.p. thrice weekly (X2) then twice weekly, N=4 treated",> 180 days
same,histological analysis of H&E stained brain sections of surviving animals,"[30]; surviving treated animals, after 180 days",few remaining tumor cell clusters
same,IC50,[31],80.2 ± 5.9 nM
